What all share (format): functional
For experiment [1], the system named is Staphylococcus epidermidis. The experiment in a line: Antibacterial activity against Staphylococcus epidermidis RP62A assessed as colony number after 24 hrs microdilution agar plate method. An outline of the steps: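 MBC: 100 μl from each tube without visible growth in the MIC assay subcultured onto compound-free Mueller-Hinton agar, 37 °C for 24 h. Endpoint is the lowest concentration giving subcultures with no more than five colonies per plate.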
Background: In broth dilution the organism is exposed to a series of concentrations in liquid medium.

The subject of experiment [2] is Staphylococcus epidermidis. Briefly: Antibacterial activity against Staphylococcus epidermidis RP62A 6 hrs biofilm after 16 hrs by microtiter plate method. The gist of the method: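 S. epidermidis RP62A overnight culture diluted 1:10 in TSB (OD600 0.6–0.8), then 1:200 in MH; inoculated into 96-well polystyrene wells, 37 °C for 6 h to form young biofilm. Wells washed four times with sterile PBS, fresh TSB with compound at various concentrations added, further 37 °C for 16 h.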

Experiment [3] has as its system Staphylococcus epidermidis. Briefly: Antibacterial activity against Staphylococcus epidermidis RP62A by broth microdilution method. An outline of the steps: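 MIC against S. epidermidis RP62A by CLSI broth microdilution run in tubes (tube-dilution).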

We go through 25 compounds from ChEMBL document CHEMBL1156224, “Design, synthesis, and antibiofilm activity of 2-arylimino-3-aryl-thiazolidine-4-ones” (2010).

One may read the MBC as the lowest tested concentration that kills the bacteria rather than only halting them. For orientation: MIC means the smallest concentration in the dilution series that meets the test's criterion for growth inhibition. Lower therefore signals inhibition by little substance.

Structures are written as SMILES. In brackets after ≈: the same amount, converted by molar mass. Some results are limits rather than exact numbers.

For `CCc1ccccc1/N=C1\S/C(=C\c2ccc(OCC(=O)O)cc2)C(=O)N1c1ccccc1CC`, the MBC in experiment [1] turned out to be 100 µM. The compound also returned an Activity in experiment [2] of 100 µM. Also, in experiment [3], the MIC came out at 50 µM (≈ 24.3 µg/mL).
With `COc1cc(/C=C2\S/C(=N\c3ccccc3)N(c3ccccc3)C2=O)ccc1OCC(=O)O`, the MBC in experiment [1] was above 200 µM. In experiment [2], this compound yielded an Activity above 200 µM. In experiment [3], this compound came in with an MIC above 200 µM.
As for `CCc1ccccc1/N=C1\S/C(=C\c2ccc(OCC(=O)O)c(OC)c2)C(=O)N1c1ccccc1CC`, the MBC in experiment [1] was 100 µM. The compound further had an Activity in experiment [2] of 100 µM. For the same compound, inhibition of growth in experiment [3] (MIC) required 50 µM (≈ 25.8 µg/mL).
Regarding `CCc1ccccc1/N=C1\S/C(=C\c2cccc(OCC(=O)O)c2)C(=O)N1c1ccccc1CC`, the MBC in experiment [1] amounted to 100 µM. For the same compound, the Activity in experiment [2] worked out at 100 µM. The compound further returned an MIC in experiment [3] of 50 µM (≈ 24.3 µg/mL).
In the case of `COC(=O)COc1ccc(/C=C2\S/C(=N\c3ccccc3)N(c3ccccc3)C2=O)cc1OC`, the MBC in experiment [1] was above 200 µM. The Activity in experiment [2] was above 200 µM. In experiment [3], the MIC is above 200 µM.
Regarding `COC(=O)COc1ccc(/C=C2\S/C(=N\c3ccccc3C)N(c3ccccc3C)C2=O)cc1OC`, the MBC in experiment [1] was above 200 µM. In experiment [2], this compound yielded an Activity above 200 µM. This compound also had an MIC in experiment [3] above 200 µM.
Consider `Cc1ccc(/N=C2\S/C(=C\c3ccc(-c4cccc(C(=O)O)c4)o3)C(=O)N2c2ccc(C)cc2)cc1`, for which, in experiment [1], the MBC turned out to be 25 µM. In experiment [2], this compound showed an Activity of 12.5 µM. This compound came in with an MIC in experiment [3] of 6.25 µM (≈ 3.09 µg/mL).
On to `COc1cc(/C=C2\S/C(=N\c3ccccc3C)N(c3ccccc3C)C2=O)ccc1OCC(=O)O`, for which the MBC in experiment [1] is above 200 µM. For the same compound, in experiment [2], the Activity is above 200 µM. Also, the MIC in experiment [3] was above 200 µM.
Take `COc1cc(/C=C2\S/C(=N\c3ccccc3C)N(c3ccccc3C)C2=O)ccc1O`: in experiment [1], the minimum bactericidal concentration (MBC) was above 200 µM. Further, in experiment [2], the Activity was above 200 µM. Moreover, in experiment [3], the MIC was above 200 µM.
On to `Cc1ccccc1/N=C1\S/C(=C\c2ccc(OCC(=O)O)cc2)C(=O)N1c1ccccc1C`, for which the minimal bactericidal concentration (MBC) in experiment [1] is above 200 µM. In experiment [2], this compound registered an Activity above 200 µM. This compound came in with an MIC in experiment [3] above 200 µM.
On to `COC(=O)COc1ccc(/C=C2\S/C(=N\c3ccccc3C)N(c3ccccc3C)C2=O)cc1`, for which the MBC in experiment [1] was above 200 µM. Also, the Activity in experiment [2] is above 200 µM. The MIC in experiment [3] was above 200 µM.
Consider `COC(=O)c1cccc(-c2ccc(/C=C3\S/C(=N\c4ccccc4C)N(c4ccccc4C)C3=O)o2)c1`, for which the MBC in experiment [1] is above 200 µM. The Activity in experiment [2] is above 200 µM. Further, the MIC in experiment [3] is above 200 µM.
`CCc1ccccc1/N=C1\S/C(=C\c2ccc(-c3cccc(C(=O)OC)c3)o2)C(=O)N1c1ccccc1CC`: the MBC in experiment [1] was above 200 µM. Besides, the Activity in experiment [2] was above 200 µM. In experiment [3], this compound had an MIC above 200 µM.
In the case of `COC(=O)c1cccc(-c2ccc(/C=C3\S/C(=N\c4ccc(C)cc4)N(c4ccc(C)cc4)C3=O)o2)c1`, the MBC in experiment [1] is above 200 µM. This compound also returned an Activity in experiment [2] above 200 µM. The same compound came in with an MIC in experiment [3] above 200 µM.
`CCc1ccccc1/N=C1\S/C(=C\c2ccc(O)cc2)C(=O)N1c1ccccc1CC`: the MBC in experiment [1] is above 200 µM. The compound also yielded an Activity in experiment [2] above 200 µM. In addition, the MIC in experiment [3] was above 200 µM.
Take `CN(C)c1ccc(/C=C2\S/C(=N\c3ccccc3)N(c3ccccc3)C2=O)cc1`: the MBC in experiment [1] is above 200 µM. The Activity in experiment [2] was above 200 µM. Besides, the MIC in experiment [3] is above 200 µM.
In the case of `Cc1ccccc1/N=C1\S/C(=C\c2ccc(O)cc2)C(=O)N1c1ccccc1C`, in experiment [1], the MBC is above 200 µM. The same compound returned an Activity in experiment [2] above 200 µM. In experiment [3], this compound displayed an MIC above 200 µM.
For `CCc1ccccc1/N=C1\S/C(=C\c2ccc(OCC(=O)OC)cc2)C(=O)N1c1ccccc1CC`, in experiment [1], the MBC is above 200 µM. This compound also registered an Activity in experiment [2] above 200 µM. In experiment [3], this compound displayed an MIC above 200 µM.
As for `Cc1ccccc1/N=C1\S/C(=C\c2ccc(-c3cccc(C(=O)O)c3)o2)C(=O)N1c1ccccc1C`, the MBC in experiment [1] is 25 µM. In experiment [2], this compound returned an Activity of 25 µM. In experiment [3], this compound displayed an MIC of 12.5 µM (≈ 6.18 µg/mL).
With `COc1cc(/C=C2\S/C(=N\c3ccccc3)N(c3ccccc3)C2=O)ccc1O`, the MBC in experiment [1] was above 200 µM. The compound also registered an Activity in experiment [2] above 200 µM. Also, the MIC in experiment [3] was above 200 µM.
On to `CCc1ccccc1/N=C1\S/C(=C\c2ccc(-c3cccc(C(=O)O)c3)o2)C(=O)N1c1ccccc1CC`, for which, in experiment [1], the MBC was found to be 25 µM. Further, the Activity in experiment [2] amounted to 25 µM. Also, the MIC in experiment [3] came out at 12.5 µM (≈ 6.53 µg/mL).
On to `CCc1ccccc1/N=C1\S/C(=C\c2cccc(OCC(=O)OC)c2)C(=O)N1c1ccccc1CC`, for which, in experiment [1], the minimum bactericidal concentration (MBC) was above 200 µM. Moreover, the Activity in experiment [2] is above 200 µM. Besides, in experiment [3], the MIC was above 200 µM.
`CCc1ccccc1/N=C1\S/C(=C\c2cccc(O)c2)C(=O)N1c1ccccc1CC`: the MBC in experiment [1] was above 200 µM. This compound yielded an Activity in experiment [2] above 200 µM. The compound also yielded an MIC in experiment [3] above 200 µM.
As to `COc1ccc(/N=C2\S/C(=C\c3ccc(-c4cccc(C(=O)O)c4)o3)C(=O)N2c2ccc(OC)cc2)cc1`, the MBC in experiment [1] was determined as 25 µM. The compound also returned an Activity in experiment [2] of 6.25 µM. For the same compound, the MIC in experiment [3] was determined as 6.25 µM (≈ 3.29 µg/mL).
In the case of `COC(=O)c1cccc(-c2ccc(/C=C3\S/C(=N\c4ccc(OC)cc4)N(c4ccc(OC)cc4)C3=O)o2)c1`, the MBC in experiment [1] is above 200 µM. Also, the Activity in experiment [2] is above 200 µM. This compound showed an MIC in experiment [3] above 200 µM.
